Results: ChEMBL document CHEMBL1153876, “Synthesis of some N-substituted nitroimidazole derivatives as potential antioxidant and antifungal agents” (2009)
Values after ≈ are worked out from the molar mass of the structure shown.

How the values were obtained:
[1] = Antioxidant activity assessed as inhibition of Fe2+-induced lipid peroxidation after 15 to 60 mins by TBARS assay relative to control; type: functional; set-up: concentration or dose not given beside the values
Outline: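 Substrate: egg yolk lipoprotein suspension, made by homogenising yolk with an equal volume of phosphate buffer pH 7.4. Compounds were added as 10^-3 mol/mL solution, with 0.7% FeSO4·7H2O to start non-enzymatic peroxidation, at 37 °C. Controls were Fe only and a blank with neither Fe nor compound; tocopheryl acetate was the reference. The supernatant was heated with acidic thiobarbituric acid at 95 °C for 1 h, extracted into n-butanol–pyridine 15:1, and read by optical density.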

Sydowia polyspora = assay: Antifungal activity against Sclerophoma pityophila after 12 days; type: functional; details: for EC50: Sydowia polyspora, 288 h, read-out: ED50 (the source's name)
Outline: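 Agar dilution on S. pityophila S 231: nine concentrations in geometric progression, 25 to 5000 ppm, in malt agar (1.5% agar, 4% malt extract), 90 mm dishes, three replicate plates each. Centrally inoculated with 5-mm disc from submargin of 10-day-old culture; 22 ± 1 °C, dark, up to 12 days. Growth rate versus compound-free plates gives ED50/ED100; non-growing inocula transferred to fresh agar to assess viability (LD).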

For CC(=O)Cn1c(C)nc(N2CCOCC2)c1[N+](=O)[O-], the Activity [1] was 23.1%.

For Cc1nc(N2CCN(C)CC2)c([N+](=O)[O-])n1CC(=O)c1ccccc1, the Activity [1] was 13%.

In the case of Cc1nc(N2CCCCC2)c([N+](=O)[O-])n1CC(=O)c1ccccc1, the Activity [1] was 48.6%, the ED100 (Sydowia polyspora) was over 5000 ppm and the LD (Sydowia polyspora) was under 5000 ppm. It also gave an EC50 (Sydowia polyspora) of over 5000 µg/mL.

CC(=O)Oc1c(C)c(C)c2c(c1C)CCC(C)(CCC[C@H](C)CCC[C@H](C)CCCC(C)C)O2 (some centres not stated) gave an Activity [1] of 17.8%.

Cc1nc(N2CCCCC2)c([N+](=O)[O-])n1CC(=O)c1ccc(Cl)cc1 showed an Activity [1] of 36.9%, an ED100 (Sydowia polyspora) of under 25 ppm and an LD (Sydowia polyspora) of under 5000 ppm. It also gave an EC50 (Sydowia polyspora) of under 25 µg/mL.

With Cc1ccccc1Nc1nc(C)n(CC(=O)c2ccccc2)c1[N+](=O)[O-] the Activity [1] was -354%.

In the case of CC(=O)Cn1c(C)nc(Nc2ccccc2)c1[N+](=O)[O-], the Activity [1] was 15.1%.

In the case of Cc1nc(N2CCCC2)c([N+](=O)[O-])n1CC(=O)c1ccc(Cl)cc1, the Activity [1] was 20.8%, the ED100 (Sydowia polyspora) was over 5000 ppm and the LD (Sydowia polyspora) was under 5000 ppm. It also gave an EC50 (Sydowia polyspora) of over 5000 µg/mL.

Cc1nc(N2CCOCC2)c([N+](=O)[O-])n1CC(=O)c1ccc(Cl)cc1 showed an Activity [1] of 30.1%.

Work on CN1CCN(c2ncn(CC(O)CCl)c2[N+](=O)[O-])CC1 (configuration not stated) yielded an Activity [1] of 39.1%.

Cc1nc(N2CCOCC2)c([N+](=O)[O-])n1CC(=O)c1ccccc1 gave an Activity [1] of 39.9%.

With O=C(Cn1cnc([N+](=O)[O-])c1[N+](=O)[O-])c1ccccc1 the Activity [1] was 34.5%.

With Cc1nc([N+](=O)[O-])c([N+](=O)[O-])n1CC(=O)c1ccccc1 the Activity [1] was 26.4%.

Work on Cc1nc(N2CCCC2)c([N+](=O)[O-])n1CC(=O)c1ccccc1 yielded an Activity [1] of 45.2%.

In the case of O=C(Cn1cnc(N2CCOCC2)c1[N+](=O)[O-])c1ccc(Cl)cc1, the Activity [1] was 21%.

Work on Cc1ccccc1Nc1ncn(CC(=O)c2ccccc2)c1[N+](=O)[O-] yielded an Activity [1] of 1.2%.

For Cc1nc([N+](=O)[O-])c([N+](=O)[O-])n1CC(=O)c1ccc(Cl)cc1, the Activity [1] was 57.6%, the ED100 (Sydowia polyspora) was over 5000 ppm and the LD (Sydowia polyspora) was under 5000 ppm. The EC50 (Sydowia polyspora) was 500 µg/mL (≈ 1540 µM).

O=C(Cn1cnc([N+](=O)[O-])c1[N+](=O)[O-])c1ccc(Cl)cc1 gave an Activity [1] of 60%, an ED100 (Sydowia polyspora) of over 5000 ppm and an LD (Sydowia polyspora) of under 5000 ppm. It also gave an EC50 (Sydowia polyspora) of 1000 µg/mL (≈ 3220 µM).

For Cc1ccccc1Nc1ncn(CC(=O)c2ccc(Cl)cc2)c1[N+](=O)[O-], the Activity [1] was -35.3%.

For O=C(Cn1cnc(N2CCOCC2)c1[N+](=O)[O-])c1ccccc1, the Activity [1] was 56.3%, the ED100 (Sydowia polyspora) was under 25 ppm and the LD (Sydowia polyspora) was under 5000 ppm. For the same compound, the EC50 (Sydowia polyspora) was under 25 µg/mL.

Work on Cc1nc(N2CCN(C)CC2)c([N+](=O)[O-])n1CC(=O)c1ccc(Cl)cc1 yielded an Activity [1] of 37.1%.

Compound O=[N+]([O-])c1c(N2CCOCC2)ncn1CC(O)CCl (configuration not stated) has an Activity [1] of 51.6%.

Cc1ccccc1Nc1nc(C)n(CC(=O)c2ccc(Cl)cc2)c1[N+](=O)[O-] showed an Activity [1] of 12.2%.

Work on O=C(Cn1cnc(N2CCCC2)c1[N+](=O)[O-])c1ccccc1 yielded an Activity [1] of 44.2%.
